The nature of data set [1]: Drug uptake in tumor of BALB/c mouse xenografted with […] cells at 0.25 umol/kg, iv measured at 24 hrs by fluorescence imaging. Format: ADME, organism-based, Neoplasm. The settings on record: in vivo, dose 0.25 µmol/kg. The procedure, abridged: (§1)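 Subcutaneous Colon 26 tumors (~50 mm3) on the shoulder of BALB/c mice, 3 mice/group. Photosensitizer 0.25 μmol/kg iv in 1% Tween 80/D5W. Under isoflurane, Maestro spectral imaging used the Deep Red filter set (Ex 671–705 nm, Em 750 nm long-pass, 2 s exposure). Images taken at 4, 8, 12, 24 and 48 h; unmixed tumor signal quantified.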

The test system of data set [2] is Colon 26. Briefly: (§2) Photodynamic therapy against […] cells xenografted in BALB/c mouse assessed as reduction tumor volumes by measuring tumor cure response at 0.25 umol/kg, iv exposed to laser light at 787 nm at a dose of 135 J/cm2 and 35 mW/cm2 after 24 hrs post dose measured at day 60 post dose. Type of data set: functional. The settings on record: dose 0.25 µmol/kg, time 60.0 day.

Data set [3] relates to Colon 26. Briefly: Photodynamic therapy against […] cells assessed as reduction in cell viability at 0.025 uM incubated for 24 hrs followed by exposure to light at 787 nm in the range of 0-1.0 J/cm2 irradiation by MTT assay. Type of data set: functional, cell-based. The procedure, abridged: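 Murine Colon 26 cells (3600/well) exposed to 0.025 μM photosensitizer for 24 h. Irradiated at 787 nm from a tunable dye laser, 0–1.0 J/cm2 at 3.2 mW/cm2. MTT added 48 h after light. Blank-subtracted OD divided by untreated OD for each light dose gave percent survival. Single experiment in triplicate.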

Data set [4] has as its system Colon 26. Briefly: Photodynamic therapy against […] cells assessed as reduction in cell viability at 0.1 to 0.4 uM incubated for 24 hrs followed by exposure to 0.25J/cm2 irradiation by MTT assay. Format: functional, cell-based. The note with it: dose 0.1-0.4 µM. The procedure, abridged:
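Murine Colon 26 cells (3600/well) exposed to a range of photosensitizer concentrations for 24 h, then irradiated at 787 nm, 0.25 J/cm2 (3.2 mW/cm2). MTT readout 48 h after light. Percent survival taken relative to untreated cells after blank subtraction. Experiments done in triplicate.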
Background: Formazan colour is commonly taken as a measure of viable cells.

Data set [5] in a line: Drug uptake in tumor of BALB/c mouse xenografted with […] cells at 0.25 umol/kg, iv measured after 4 hrs by fluorescence imaging. Type of data set: ADME, organism-based, Neoplasm. The settings on record: in vivo, dose 0.25 µmol/kg. A digest of the protocol: as §1
For data set [6], the system named is Colon 26. Briefly: Photodynamic therapy against […] cells xenografted in BALB/c mouse assessed as reduction tumor volumes by measuring tumor response at 0.25 umol/kg, iv exposed to laser light at 787 nm at a dose of 135 J/cm2 and 35 mW/cm2 after 12 hrs post dose measured at day 60 post dose. Format: functional, organism-based. The settings on record: dose 0.25 µmol/kg, time 60.0 day. (In xenograft studies the graft and the host belong to different species.)

The test system of data set [7] is Colon 26. Briefly: Photodynamic therapy against […] cells xenografted in BALB/c mouse assessed as reduction tumor volumes by measuring tumor response at 0.25 umol/kg, iv exposed to laser light at 787 nm at a dose of 135 J/cm2 and 35 mW/cm2 after 48 hrs post dose measured at day 60 post dose. Format: functional, organism-based. The note with it: dose 0.25 µmol/kg, time 60.0 day.

A short description of data set [8]: Photosensitizing activity in mouse Colon 26 cells assessed as induction of STAT3 cross-linking at 15 nM incubated for 24 hrs followed exposure to irradiation at 797 nm light (3 J/cm2) by Western blotting analysis. For orientation: Immunoblotting shows a protein as a band on a membrane.
Data set [9] is described as follows: Photosensitizing activity in mouse Colon 26 cells assessed as induction of STAT3 cross-linking at 30 nM incubated for 24 hrs followed exposure to irradiation at 797 nm light (3 J/cm2) by Western blotting analysis.
The nature of data set [10]: Photosensitizing activity in mouse Colon 26 cells assessed as induction of STAT3 cross-linking at 60 nM incubated for 24 hrs followed exposure to irradiation at 797 nm light (3 J/cm2) by Western blotting analysis.
Data set [11] in a line: Photosensitizing activity in mouse Colon 26 cells assessed as induction of STAT3 cross-linking at 125 nM incubated for 24 hrs followed exposure to irradiation at 797 nm light (3 J/cm2) by Western blotting analysis.
A short description of data set [12]: Photosensitizing activity in mouse Colon 26 cells assessed as induction of STAT3 cross-linking at 250 nM incubated for 24 hrs followed exposure to irradiation at 797 nm light (3 J/cm2) by Western blotting analysis.
For data set [13], the system named is Mus musculus. Briefly: Photosensitizing activity in BALB/c mouse implanted with mouse Colon 26 cells assessed as induction of STAT3 cross-linking at 0.47 umol/kg, iv for 24 hrs followed by exposure to laser light at 787 nm by Western blotting analysis. The settings on record: BALB/c m, dose 0.47 µmol/kg.
A short description of data set [14]: Drug uptake in tumor of BALB/c mouse xenografted with […] cells at 1 umol/kg, iv measured after 24 to 48 hrs using 14C-labeled cpd by scintillation counting method. Format: ADME, organism-based, Neoplasm. The settings on record: in vivo, time 24-48 hrs, dose 1 µmol/kg. A digest of the protocol: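 Colon 26 tumor-bearing BALB/c mice (~50 mm3) received 14C-labeled compound 1.0 μmol/kg iv (0.1 μCi/mouse), 3 mice/time point. Mice euthanized at 24, 48 and 72 h; tumor and muscle removed, weighed and solubilized overnight at 50 °C. Radioactivity counted; results given as mean cpm/g tissue ± SD.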

The nature of data set [15]: Drug uptake in tumor of BALB/c mouse xenografted with […] cells at 0.25 umol/kg, iv measured after 24 by fluorescence imaging. Format: ADME, organism-based, Neoplasm. The note with it: in vivo, 24 h, dose 0.25 µmol/kg. The procedure, abridged: as §1
Data set [16] can be described thus: as §2. The note with it: dose 0.25 µmol/kg; time 60 day. Type of data set: functional. Details: scale not given: the % may be the effect or the level left.
Data set [17] can be described thus: Drug uptake in tumor of BALB/c mouse xenografted with mouse 4T1 cells at 0.25 umol/kg, iv measured after 24 hrs by fluorescence imaging based IVIS spectrum-CT method. The note with it: in vivo, dose 0.25 µmol/kg. Format: ADME, organism-based, BALB/c m, Neoplasm. The procedure, abridged:
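BALB/c mice (3/group) were given 4T1-luc cells iv to seed lung tumors, and bioluminescence was imaged at day 9. Photosensitizer 0.25 μmol/kg iv, then fluorescence imaging at 24 h on IVIS Spectrum-CT (Ex 785 nm, Em >830 nm). The fluorescence image was merged with bioluminescence.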

A short description of data set [18]: Skin phototoxicity in BALB/c mouse assessed as foot response at 0.25 umol/kg, iv after 24 to 96 hrs post dose followed by mouse restrainment and one hind foot illumination with solar light for 30 mins. Format: organism-based, BALB/c m. The settings on record: in vivo, 0.5 h, time 24-96 hrs, dose 0.25 µmol/kg. A digest of the protocol: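 Non-tumor BALB/c mice given photosensitizer 0.25 μmol/kg iv. At 24, 48, 72 or 96 h (3 mice/group), one hind foot was illuminated for 30 min; the other foot served as control. Edema, erythema, epilation and desquamation scored 0 (normal) to 3 (loss of foot), followed for 4 more days.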

Data set [19] can be described thus: Stability in mouse Colon 26 cells culture media assessed as hydrolysis of methyl ester to carboxylic acid incubated for 24 hrs by TLC analysis. The note with it: colon 26, 24 h.
Data set [20] relates to Colon 26 (mouse). Briefly: Drug uptake in tumor of BALB/c mouse xenografted with mouse Colon 26 cells at 0.25 umol/kg, iv measured after 24 hrs followed by exposure to 787 nm light and stoppage of irradiation at regular intervals up to 30 mins by fluorescence imaging based IVIS spectrum-CT method. The note with it: in vivo, at 0.25 µmol/kg.

Drug uptake, Activity and Stabilty data for five compounds are collected here from ChEMBL document CHEMBL4680088, “Highly Effective Dual-Function Near-Infrared (NIR) Photosensitizer for Fluorescence Imaging and Photodynamic Therapy (PDT) of Cancer” (J Med Chem, 2016).

Calls of active or inactive are those of the source. No cut-off for these calls is given here.

`CCCCO[C@@H](C)c1c(C)c2cc3nc(c4c5[nH]c(cc6nc(cc1[nH]2)[C@H](C)[C@H]6CC)c(C)c5C(=O)N(CCCC)C4=O)[C@@H](CCC(=O)OC)[C@@H]3C`: the Drug uptake result in [1] was “Active”. Also, the outcome in [2] and in data set [3] was Active.

For the compound `CCCCO[C@H](C)c1c(C)c2cc3nc(c4c5[nH]c(cc6nc(cc1[nH]2)[C@H](C)[C@H]6CC)c(C)c5C(=O)N(CCCC)C4=O)[C@@H](CCC(=O)OC)[C@@H]3C`, the Drug uptake entry in [1] is listed as “Active”. Also, the outcome in data set [2] and in [3] was Active.

As to `CCCCOC(C)c1c(C)c2cc3nc(c4c5[nH]c(cc6nc(cc1[nH]2)[C@H](C)[C@H]6CC)c(C)c5C(=O)N(CCCC)C4=O)[C@@H](CCC(=O)O)[C@@H]3C` (some centres not stated), the outcome in data set [4] and in [13] was Active. Besides, the Drug uptake entry in data set [5] was “Active”. In addition, the outcome in data set [6] and in [7] was inactive. Further, the Activity in data set [8] was 0.3%; in data set [9] it was 1.2%; in data set [10] it was 5.8%; in data set [11], 9%; in data set [12], 15%.

As to `CCCCN1C(=O)c2c3nc(cc4[nH]c(cc5nc(cc6[nH]c2c(c6C)C1=O)[C@H](CC)[C@H]5C)c(C(C)O[14CH2]CCC)c4C)[C@@H](C)[C@@H]3CCC(=O)OC` (some centres not stated), the Drug uptake entry in data set [14] is “Active”.

On to `CCCCOC(C)c1c(C)c2cc3nc(c4c5[nH]c(cc6nc(cc1[nH]2)[C@H](C)[C@H]6CC)c(C)c5C(=O)N(CCCC)C4=O)[C@@H](CCC(=O)OC)[C@@H]3C` (some centres not stated), for which the outcome in data set [4] and in [13] was Active. Moreover, the Drug uptake entry in data set [1] is recorded as “Active”; in [15] it was “Not Active”; in [17] it was “Active”; in data set [20], 40%. For the same compound, the Activity was 80% in [16]; “Non-Toxic” in data set [18]; 0.1% in data set [8]; 0.2% in [9]; 0.5% in data set [10]; 1.5% in data set [11]. Also, the Activity in data set [12] worked out at 2.4%. Moreover, in data set [7], the result was inactive. In [19], the Stabilty entry is reported as “Stable”.
